KLK7 zymogen act: proKLK7 (human) activation, primary screen; P49862; actives 0.9% (n = 370,000); activation, % at 7 µM; AID 652039; purified proKLK7, EDANS-DABCYL substrate fluorescence; 100% is mature enzyme control, 0% vehicle;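 active = activation above the mean of all tested compounds plus 3 SD, computed per campaign excluding outliers beyond control limits, cut at about 13% in these data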
Target sequence (P49862 whole entry, looked up): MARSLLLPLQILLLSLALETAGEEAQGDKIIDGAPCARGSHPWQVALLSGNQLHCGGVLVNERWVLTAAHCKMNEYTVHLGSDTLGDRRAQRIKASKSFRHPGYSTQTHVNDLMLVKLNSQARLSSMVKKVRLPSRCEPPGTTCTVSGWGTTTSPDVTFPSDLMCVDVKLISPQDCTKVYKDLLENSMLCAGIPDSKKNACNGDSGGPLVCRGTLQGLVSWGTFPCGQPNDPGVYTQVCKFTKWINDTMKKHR
NR2E3 ag-1: activates human photoreceptor nuclear receptor NR2E3. inhibition of corepressor binding, % at 4.78 µM. GST-NR2E3/biotin-RetCOR TR-FRET, 1536-well. actives 0.12% (n = 320,000). AID 2300;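 active = percent inhibition above the cutoff of mean plus 3 SD of all tested compounds, set per screening campaign, cut at about 20% in these data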;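 also: 0% = DMSO wells and 100% = biotin wells as full block of FRET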
Target sequence (Q9Y5X4 whole entry, looked up): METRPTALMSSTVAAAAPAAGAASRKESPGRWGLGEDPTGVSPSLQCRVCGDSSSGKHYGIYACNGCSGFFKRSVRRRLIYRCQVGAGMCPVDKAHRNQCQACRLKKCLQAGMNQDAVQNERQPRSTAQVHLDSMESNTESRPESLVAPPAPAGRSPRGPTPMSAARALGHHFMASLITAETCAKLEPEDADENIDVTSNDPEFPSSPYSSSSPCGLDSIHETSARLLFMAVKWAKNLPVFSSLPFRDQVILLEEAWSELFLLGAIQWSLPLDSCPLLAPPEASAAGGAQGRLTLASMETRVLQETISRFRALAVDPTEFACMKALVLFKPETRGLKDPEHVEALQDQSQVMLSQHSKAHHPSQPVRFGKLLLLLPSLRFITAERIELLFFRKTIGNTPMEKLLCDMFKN
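Assay system: NR2E3–RetCOR corepressor complex. Quantity: 1.35 nM GST-NR2E3. Buffer or medium: pH 7.5 Tris-based buffer. Reagent: biotinylated RetCOR corepressor at 7 nM final. Schedule: 5 h at 4 °C. Detection: TR-FRET, emission read at 617 and 671 nm. Replicates: one well per compound, singlicate testing.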
ADAM17 inh: ADAM17 inhibition, QFRET primary screen | P78536 | recombinant ADAM17, EDANS/DABCYL FRET peptide cleavage | inhibition, % at 6.95 µM | actives 0.83% (n = 370,000) | AID 720648;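 active = inhibition above the mean of compounds lying between control limits plus 3 SD, set per campaign, cut at about 8.5% in these data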;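 also: 0% = DMSO-only wells as the low control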
JMJD2C inh: inhibitors of human GASC-1 (JMJD2C) demethylase | Q9H3R0 | GST-JMJD2C(1-420) H3K9me3 demethylation, DELFIA europium | inhibition, % at 2.35 µM | actives 0.069% (n = 330,000) | AID 2099;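 active = more than half of a compound's replicate wells show inhibition beyond 50%, single wells judged on their own value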;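 also: signal counts dimethyl H3K9 product captured on neutravidin plate; 0% = median of DMSO wells and 100% = 0.3 times that DMSO median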
ADAM10 inh: ADAM10 inhibition, QFRET primary screen; O14672; recombinant ADAM10, EDANS/DABCYL FRET peptide cleavage, 3 h; inhibition, % at 7 µM; actives 0.62% (n = 370,000); AID 720582;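 active = inhibition above a per-campaign cutoff equal to the mean of compounds falling between control-based bounds plus 3 SD, cut at about 20% in these data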;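 also: 0% = DMSO wells while the 100% control is not disclosed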
NR2E3 ag-2: human photoreceptor-specific nuclear receptor agonism; CHO-S Gal4-NCOR/VP16-NR2E3 two-hybrid, luciferase; inhibition of corepressor binding, % at 3.98 µM; actives 0.35% (n = 360,000); AID 602229;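 active = inhibition above the mean of all tested compounds plus 3 SD, cut at about 70% in these data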;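 also: 0% = DMSO with NR2E3 transfected cells and 100% = cells lacking NR2E3 construct; higher means lower luciferase signal from less NR2E3 corepressor binding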
NR2E3 ag confirm: NR2E3 agonism confirmed in two-hybrid assay; shares compounds with NR2E3 ag-2; CHO-S mammalian two-hybrid NR2E3-NCOR, luciferase luminescence; inhibition, % at 3.98 µM; actives 51% (n = 2,300); AID 624378;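 active = average inhibition above a cutoff equal to the mean inhibition of all tested compounds plus one SD, cut at about 70% in these data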;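 also: 0% = DMSO in NR2E3 cells and 100% = DMSO in cells lacking NR2E3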
GAL4-VP16 luc: reduces GAL4-VP16 reporter signal in NR2E3 counterscreen; inhibition, % at 3.98 µM; AID 624379; CHO-S GAL4-VP16 luciferase reporter, luminescence; actives 29% (n = 2,300); shares compounds with NR2E3 ag-2;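 active = mean inhibition above a cutoff equal to the average over all tested compounds plus one standard deviation, cut at about 70% in these data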;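 also: luciferase from a UAS reporter driven by GAL4-VP16 transactivation; 0% = DMSO with VP16-transfected cells and 100% = DMSO with cells lacking VP16; higher means less reporter light so more repression of VP16 activity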
* hit, by the source's call; i = inactive; . = no result shown. Rows were chosen to be rich in hits. Some 2.5% of all compounds tested hit in one or more screens of this group.

SMILES	KLK7 zymogen act	NR2E3 ag-1	ADAM17 inh	JMJD2C inh	ADAM10 inh	NR2E3 ag-2	NR2E3 ag confirm	GAL4-VP16 luc
CCCCc1ccc(S(=O)(=O)NCCc2ccncc2)cc1	-1	1	0	-7	15	70	73*	65
Cc1nc(NCc2ccc3c(c2)OCO3)c2oc3ccccc3c2n1	1	0	-3	-2	7	57	50	32
CC(C)CN(C(=O)COc1ccc(C(C)(C)C)cc1)C1CCS(=O)(=O)C1 (stereo unspecified)	0	-2	-3	19	-5	3	.	.
COc1ccc(CCN(C)C(=O)COc2ccc(C(=O)c3ccccc3)cc2)cc1OC	0	-3	-3	-27	-4	10	.	.
Cc1ccc(S(=O)(=O)NCc2ccccc2NS(=O)(=O)c2ccc(C)cc2)cc1	0	.	1	.	6	.	.	.
O=S(=O)(Cc1ccccc1)N(O)c1ccccc1	-1	3	-5	12	3	-25	.	.
CCOc1ccc(-c2cc(C(=O)NCc3ccc(C(F)(F)F)cc3)[nH]n2)c(C)c1	0	.	0	.	-6	0	.	.
Cc1ccc([C@H]2C(C(=O)O)=CC[C@@H](c3ccc(Cl)c(Cl)c3)N2S(=O)(=O)c2ccc(C)cc2)cc1	0	.	7	.	11	67	37	27
COc1cc(SC)ccc1C(=O)Nc1nc2ccccc2[nH]1	-421	6	i	-4	i	110*	95*	91*
O=C1NC[C@H](CCCCN2CCN(CCc3ccc(O)cc3)C(=O)C2=O)N(CCc2ccc(O)cc2)C1=O	-1	.	-5	.	-4	-19	.	.
CCC(C)c1ccccc1NC(=O)C(C)N(C)Cc1cccc(OC)c1 (stereo unspecified)	0	2	-3	-5	1	-56	.	.
C=CCSc1nsc(NC(=O)Nc2ccc(F)cc2)n1	1	4	2	-5	5	93*	100*	88*
CC(C)(C(=O)N1CCC1(C)C(=O)NC1Cc2ccccc2C1)c1ccccc1 (stereo unspecified)	0	.	-2	.	-6	13	.	.
CC(=O)Nc1ccc(S(=O)(=O)NCC2CCC(C(=O)NCCCN(C)Cc3ccccc3)CC2)cc1 (stereo unspecified)	0	-1	0	0	-4	-9	.	.
CCc1ccc(S(=O)(=O)Nc2cc3c(cc2C)n(C)c(=O)n3C)cc1	0	1	5	-49	0	98*	83*	69
C[C@@H](C(=O)Nc1ccc2c(c1)OCCO2)n1c(=O)[nH]c2ccccc2c1=O	0	-5	-5	-9	3	61	42	2
CCOC(=O)c1c(C)oc2c1c(CN1CCN(CCO)CC1)c(O)c1ccccc12	4	.	-1	.	-8	-163	.	.
CCc1ccc(S(=O)(=O)/N=C2\C=C(Nc3cccc(C(=O)O)c3)C(=O)c3ccccc32)cc1	0	4	0	15	-3	32	.	.
CCCCOc1ccc(CONS(=O)(=O)c2ccc(NC(C)=O)cc2)cc1Cl	1	-5	2	-5	7	50	81*	54
Cc1ccc(S(=O)(=O)N2CCCCC2)cc1NC(=O)c1ccc2c(c1)OCO2	0	-1	-1	-7	2	10	.	.
O=S(=O)(Nc1nc(-c2ccccc2)cs1)c1cc(Cl)ccc1Cl	0	3	2	12	8	57	57	42
CCOC(=O)N1CCN(C(=O)C[C@H]2C(=O)N(CCCOC)C3=CCCCC[C@]32C(=O)OC)CC1	0	.	-2	.	-1	.	.	.
CCCCOc1ncnc2c1[nH]c1ccc(F)cc12	-1	-2	-48	-16	-146	75*	97*	73*
COc1ccc(NS(=O)(=O)c2ccc3c(c2)NC(=O)CCS3)cc1Cl	0	-3	3	-12	-4	60	34	34
O=c1cc(N2CCN(c3cccc(Cl)c3)CC2)[nH]c(=O)n1C1CCCCC1	0	0	-5	7	-8	57	93*	28
SMILES	KLK7 zymogen act	NR2E3 ag-1	ADAM17 inh	JMJD2C inh	ADAM10 inh	NR2E3 ag-2	NR2E3 ag confirm	GAL4-VP16 luc
COc1ccccc1/C=C/CN1CCC(n2nccc2NC(=O)CCc2ccccc2)CC1	0	-4	0	1	-8	65	56	51
Cc1cc(C)c(-c2cc(NC(=O)COC(=O)c3ccc(NC(=O)CC#N)cc3)n(-c3ccccc3)n2)cc1C	0	3	0	20	-3	-2	.	.
Cc1nn(C(C)C)c(C)c1CN1CCN(Cc2ccsc2)C(CCO)C1 (stereo unspecified)	0	0	2	-1	4	6	.	.
CCc1ccc(NC(=S)N(CCCN2CCOCC2)Cc2ccco2)cc1	0	-2	-4	2	-1	66	-7	-11
COc1cccc(CN(C(=O)c2cc3ccccc3oc2=O)C2CCS(=O)(=O)C2)c1 (stereo unspecified)	0	0	-1	1	-11	9	.	.
Nc1nonc1C(=O)NCCNCc1cc(Br)ccc1OCc1ccc(F)cc1	0	3	-2	15	13	58	63	59
N#Cc1ccc(OCC(O)CN2CCN(c3ncc(C(F)(F)F)cc3Cl)CC2)cc1 (stereo unspecified)	1	0	4	-1	12	21	.	.
CCOc1ccc(NC(=O)CN(C)C(=O)CSCc2ccc(C)cc2)cc1OCC	0	-3	-1	162	1	7	.	.
CCCCCCCCNc1ncnc2[nH]ncc12	0	.	2	.	-2	73*	84*	73*
C#CCN(C1CC1)S(=O)(=O)c1ccccc1Br	1	.	1	.	6	.	.	.
Cc1noc(C)c1CSCC(=O)N(C)CC(=O)Nc1ccccc1Br	0	1	-5	3	-6	-23	.	.
O=S(=O)(c1ccccc1C(F)(F)F)N1CCN(c2ncnc3sccc23)CC1	0	.	-2	-3	-8	60	67	51
CCOC(=O)[C@]12CCCC=C1N(Cc1ccco1)C(=O)[C@H](CC(=O)NCc1ccccc1)C2	1	.	-3	.	-1	-14	.	.
COc1ccc(CCNS(=O)(=O)CCNC(=O)c2ccc3c(c2)OCO3)cc1	0	3	-1	-4	3	8	.	.
Cc1sc2ncnc(NCc3cccs3)c2c1C	0	3	-2	3	-2	78*	96*	81*

Bioassay records from PubChem.
